Experimental data published in ChEMBL document CHEMBL1128230, “5'-[4-(Pivaloyloxy)-1,3,2-dioxaphosphorinan-2-yl]-2'-deoxy-5-fluorouridine: a membrane-permeating prodrug of 5-fluoro-2'-deoxyuridylic acid (FdUMP)” (J Med Chem, 1995).

Key:
[1] = test system: CHO; assay: Growth inhibitory activity against CHO cells in culture.; format: functional, cell-based; settings: Cricetulus griseus
Method in brief: (§1)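 CHO cells and FU-resistant CHO subline plated at about 200 cells per 35-mm dish and cloned with drug at 0, 0.5, 1.5, 5, 10, 50 and 100 µM for 7 days at 37 °C in humidified CO2. Clones fixed in 10% formaldehyde and stained with 0.1% crystal violet. Minimum inhibitory concentration is the lowest concentration giving colonies of fewer than 50 cells.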

[2] = test system: CHO-FU; assay: Growth inhibitory activity against CHO/FU cells in culture.; format: functional, cell-based; settings: Cricetulus griseus; method in brief: as §1
[3] = test system: Mus musculus; assay: Percentage increase in life span of treated mice implanted intraperitoneally with P-388 leukemia sensitive cells compared with controls at a dose of 100 mg/kg.; format: functional; settings: P388, ip, route intraperitoneal
Method in brief: (§2)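 Male BDF1 mice (six per group, average 22 g) inoculated ip with 1 × 10^6 P-388 cells, wild-type or FU-resistant subline, on day 0. Drugs given ip daily for 5 consecutive days starting 24 h after implantation, in 0.9% saline or Emulphor 620 vehicle; followed until death. Median survival of treated (T) vs saline controls (C); % ILS = (T/C − 1) × 100; body weight change recorded.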

[4] = test system: Mus musculus; assay: Percentage increase in life span of treated mice implanted intraperitoneally with P-388 leukemia sensitive cells compared with controls at a dose of 150 mg/kg.; format: functional; settings: P388, ip, route intraperitoneal; method in brief: as §2
[5] = test system: Mus musculus; assay: Percentage increase in life span of treated mice implanted intraperitoneally with P-388 leukemia sensitive cells compared with controls at a dose of 67 mg/kg.; format: functional; settings: P388, ip, route intraperitoneal; method in brief: as §2
[6] = test system: Mus musculus; assay: Median survival time of […] implanted intraperitoneally with P-388 leukemia sensitive cells at a dose of 100 mg/kg.; format: functional; settings: route intraperitoneal
[7] = test system: Mus musculus; assay: Median survival time of 15 mice implanted intraperitoneally with P-388 leukemia sensitive cells at a dose of 150 mg/kg.; format: functional; settings: route intraperitoneal
[8] = test system: Mus musculus; assay: Median survival time of 15 mice implanted intraperitoneally with P-388 leukemia sensitive cells at a dose of 67 mg/kg.; format: functional; settings: route intraperitoneal
[9] = test system: Mus musculus; assay: Percentage increase in life span of treated mice implanted intraperitoneally with P-388 leukemia resistant cells compared with controls at a dose of 100 mg/kg.; format: functional; settings: P388, ip, route intraperitoneal; method in brief: as §2
[10] = test system: Mus musculus; assay: Percentage increase in life span of treated mice implanted intraperitoneally with P-388 leukemia resistant cells compared with controls at a dose of 150 mg/kg.; format: functional; settings: P388, ip, route intraperitoneal; method in brief: as §2
[11] = test system: Mus musculus; assay: Median survival time of […] implanted intraperitoneally with P-388 leukemia resistant cells at a dose of 100 mg/kg.; format: functional; settings: route intraperitoneal
[12] = test system: Mus musculus; assay: Median survival time of […] implanted intraperitoneally with P-388 leukemia resistant cells at a dose of 150 mg/kg.; format: functional; settings: route intraperitoneal
[13] = test system: Mus musculus; assay: Median survival time of […] implanted intraperitoneally with P-388 leukemia resistant cells at a dose of 67 mg/kg.; format: functional; settings: route intraperitoneal
[14] = test system: Mus musculus; assay: Average percentage weight change on day 5 in mice implanted intraperitoneally with P-388 leukemia sensitive cells at a dose of 150 mg/kg.; format: functional; settings: route intraperitoneal
Method in brief: (§3)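 Male BDF1 mice, six per group, average weight 22 g; 1 × 10^6 P-388 cells (FU-sensitive P-388/0 or FU-resistant P-388/FU) inoculated ip on day 0. Dosing ip daily for 5 consecutive days starting 24 h after implantation. Saline vehicle for FU and FUdR; Emulphor 620 formulation for the prodrug. Followed until death. % ILS = (T/C − 1) × 100 from median survival versus saline-treated controls.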

[15] = test system: Mus musculus; assay: Average percentage weight change on day 5 in mice implanted intraperitoneally with P-388 leukemia sensitive cells at a dose of 67 mg/kg.; format: functional; settings: route intraperitoneal; method in brief: as §3
[16] = test system: Mus musculus; assay: Average percentage weight change on day 5 in mice implanted intraperitoneally with P-388 leukemia resistant cells at a dose of 100 mg/kg.; format: functional; settings: route intraperitoneal; method in brief: as §3
[17] = test system: Mus musculus; assay: Average percentage weight change on day 5 in mice implanted intraperitoneally with P-388 leukemia resistant cells at a dose of 150 mg/kg.; format: functional; settings: route intraperitoneal; method in brief: as §3
[18] = test system: Mus musculus; assay: Average percentage weight change on day 5 in mice implanted intraperitoneally with P-388 leukemia resistant cells at a dose of 67 mg/kg.; format: functional; settings: route intraperitoneal; method in brief: as §3
[19] = test system: Mus musculus; assay: Average percentage weight change on day 5 in mice implanted intraperitoneally with P-388 leukemia sensitive cells at a dose of 100 mg/kg at a dose of 100 mg/kg.; format: functional; method in brief: as §3
[20] = test system: Mus musculus; assay: Percentage increase in life span of treated mice implanted intraperitoneally with P-388 leukemia resistant cells compared with controls at a dose of 67 mg/kg.; format: functional; settings: P388, ip, route intraperitoneal; method in brief: as §2
[21] = test system: Mus musculus; assay: Percentage increase in life span of treated mice implanted intraperitoneally with P-388 leukemia sensitive cells compared with controls at a dose of 20 mg/kg.; format: functional; settings: P388, ip, route intraperitoneal; method in brief: as §2
[22] = test system: Mus musculus; assay: Percentage increase in life span of treated mice implanted intraperitoneally with P-388 leukemia sensitive cells compared with controls at a dose of 30 mg/kg.; format: functional; settings: P388, ip, route intraperitoneal; method in brief: as §2
[23] = test system: Mus musculus; assay: Median survival time of 15 mice implanted intraperitoneally with P-388 leukemia sensitive cells at a dose of 20 mg/kg.; format: functional; settings: route intraperitoneal
[24] = test system: Mus musculus; assay: Median survival time of 15 mice implanted intraperitoneally with P-388 leukemia sensitive cells at a dose of 30 mg/kg.; format: functional; settings: route intraperitoneal; method in brief: as §2
[25] = test system: Mus musculus; assay: Percentage increase in life span of treated mice implanted intraperitoneally with P-388 leukemia resistant cells compared with controls at a dose of 20 mg/kg.; format: functional; settings: P388, ip, route intraperitoneal; method in brief: as §2
[26] = test system: Mus musculus; assay: Percentage increase in life span of treated mice implanted intraperitoneally with P-388 leukemia resistant cells compared with controls at a dose of 30 mg/kg.; format: functional; settings: P388, ip, route intraperitoneal; method in brief: as §2
[27] = test system: Mus musculus; assay: Percentage increase in life span of treated mice implanted intraperitoneally with P-388 leukemia resistant cells compared with controls at a dose of 40 mg/kg.; format: functional; settings: P388, ip, route intraperitoneal; method in brief: as §2
[28] = test system: Mus musculus; assay: Median survival time of 15 mice implanted intraperitoneally with P-388 leukemia resistant cells at a dose of 20 mg/kg.; format: functional; settings: route intraperitoneal
[29] = test system: Mus musculus; assay: Median survival time of 15 mice implanted intraperitoneally with P-388 leukemia resistant cells at a dose of 30 mg/kg.; format: functional; settings: route intraperitoneal
[30] = test system: Mus musculus; assay: Median survival time of 15 mice implanted intraperitoneally with P-388 leukemia resistant cells at a dose of 40 mg/kg.; format: functional; settings: route intraperitoneal
[31] = test system: Mus musculus; assay: Average percentage weight change on day 5 in mice implanted intraperitoneally with P-388 leukemia sensitive cells at a dose of 20 mg/kg.; format: functional; settings: route intraperitoneal; method in brief: as §2
[32] = test system: Mus musculus; assay: Average percentage weight change on day 5 in mice implanted intraperitoneally with P-388 leukemia sensitive cells at a dose of 30 mg/kg.; format: functional; settings: route intraperitoneal; method in brief: as §2
[33] = test system: Mus musculus; assay: Average percentage weight change on day 5 in mice implanted intraperitoneally with P-388 leukemia resistant cells at a dose of 20 mg/kg.; format: functional; settings: route intraperitoneal; method in brief: as §2
[34] = test system: Mus musculus; assay: Average percentage weight change on day 5 in mice implanted intraperitoneally with P-388 leukemia resistant cells at a dose of 30 mg/kg.; format: functional; settings: route intraperitoneal; method in brief: as §2
[35] = test system: Mus musculus; assay: Average percentage weight change on day 5 in mice implanted intraperitoneally with P-388 leukemia resistant cells at a dose of 40 mg/kg.; format: functional; settings: route intraperitoneal; method in brief: as §2
[36] = test system: Mus musculus; assay: Percentage increase in life span of treated mice implanted intraperitoneally with P-388 leukemia sensitive cells compared with controls for a dose of 100 mg/kg.; format: functional; settings: P388, ip, route intraperitoneal
Method in brief: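 Male BDF1 mice (six per group, about 22 g) inoculated ip with 1 × 10^6 P-388/0 leukemia cells on day 0. Drugs given ip daily for 5 consecutive days starting 24 h after implantation, in 0.9% saline or Emulphor 620 vehicle. Animals followed until death. %ILS = (T/C − 1) × 100 from median survival of treated versus saline-treated controls.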

[37] = test system: Mus musculus; assay: Median survival time of […] implanted intraperitoneally with P-388 leukemia sensitive cells for a dose of 100 mg/kg.; format: functional; settings: route intraperitoneal
[38] = test system: Mus musculus; assay: Percentage increase in life span of treated mice implanted intraperitoneally with P-388 leukemia resistant cells compared with controls for a dose of 100 mg/kg.; format: functional; settings: P388, ip, route intraperitoneal; method in brief: as §2
[39] = test system: Mus musculus; assay: Median survival time of […] implanted intraperitoneally with P-388 leukemia resistant cells for a dose of 100 mg/kg.; format: functional; settings: route intraperitoneal
[40] = test system: Mus musculus; assay: Average percentage weight change on day 5 in mice implanted intraperitoneally with P-388 leukemia sensitive cells for a dose of 100 mg/kg.; format: functional; settings: route intraperitoneal; method in brief: as §3
[41] = test system: Mus musculus; assay: Average percentage weight change on day 5 in mice implanted intraperitoneally with P-388 leukemia resistant cells for a dose of 100 mg/kg.; format: functional; settings: route intraperitoneal; method in brief: as §3

Structure (SMILES): C=CC=O [ACROLEIN]
- IC50 [1]: 50 µM
- IC50 [2]: 50 µM

Structure (SMILES): O=c1[nH]c(=O)n([C@H]2C[C@H](O)[C@@H](CO)O2)cc1F [FLOXURIDINE]
- ILS at 100 mg/kg [3]: 73%
- ILS at 150 mg/kg [4]: 82%
- ILS at 67 mg/kg [5]: 45%
- MST [6]: 19 days
- MST [7]: 20 days
- MST [8]: 16 days
- ILS at 100 mg/kg [9]: 18%
- ILS at 150 mg/kg [10]: 18%
- MST [11]: 13 days
- MST [12]: 13 days
- MST [13]: 12 days
- Weight change [14]: -5%
- Weight change [15]: -2%
- Weight change [16]: -10%
- Weight change [17]: -10%
- Weight change [18]: -6%
- Weight change [19]: -4%
- ILS at 67 mg/kg [20]: 9%

Structure (SMILES): O=c1[nH]cc(F)c(=O)[nH]1 [FLUOROURACIL]
- IC50 [1]: 5 µM
- IC50 [2]: 100 µM
- ILS at 20 mg/kg [21]: 45%
- ILS at 30 mg/kg [22]: 55%
- MST [23]: 16 days
- MST [24]: 17 days
- ILS at 20 mg/kg [25]: -9%
- ILS at 30 mg/kg [26]: -18%
- ILS at 40 mg/kg [27]: -18%
- MST [28]: 10 days
- MST [29]: 9 days
- MST [30]: 9 days
- Weight change [31]: -5%
- Weight change [32]: -15%
- Weight change [33]: -6%
- Weight change [34]: -15%
- Weight change [35]: -18%

Structure (SMILES): O=S(=O)([O-])CCS.[Na+] [MESNA]
- ILS at 100 mg/kg [36]: 0%
- MST [37]: 11 days
- ILS at 100 mg/kg [38]: 0%
- MST [39]: 11 days
- Weight change [40]: 10%
- Weight change [41]: 12%
